Measurements: PMC3839042 (Biochemistry, 2013)

Tests used:
S100B [1] = target: T1, S100B (Homo sapiens, UniProt P04271); assay: Acrylamide dynamic quenching of peptide Trp in S100B complex; type: binding; settings: Stern-Volmer constant
T1 sequence (P04271 2-92 limits assumed): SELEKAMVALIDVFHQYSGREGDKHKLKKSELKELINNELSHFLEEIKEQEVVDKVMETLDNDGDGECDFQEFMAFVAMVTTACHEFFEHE
In short: (§1)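 Trp quenching was run on 4–8 μM peptide with or without saturating S100 protein, in binding buffer (20 mM Tris, 0.2 mM EDTA, 1 mM TCEP, pH 7.5) containing 5 mM CaCl2 or 5 mM EDTA. Acrylamide was titrated to about 0.6 M final. Intensities were dilution-corrected, fitted to a modified Stern-Volmer equation with a static term, and averages reported.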

S100A2 [2] = target: T2, S100A2 (Homo sapiens, UniProt P29034); assay: ITC titration of TRTK12 peptides with S100A2; settings: heat capacity change upon binding, slope of ΔHcal vs temperature
S100A2 [3] = target: T2, S100A2; assay: Acrylamide dynamic quenching of peptide Trp in S100A2 complex; type: binding; settings: Stern-Volmer constant
In short: as §1

S100P [4] = target: T3, S100P (Homo sapiens, UniProt P25815); assay: ITC titration of TRTK12 peptides with S100P; type: binding; settings: for ΔCp, exp: heat capacity change upon binding, slope of ΔHcal vs temperature, ITC
T3 sequence (P25815 1-95): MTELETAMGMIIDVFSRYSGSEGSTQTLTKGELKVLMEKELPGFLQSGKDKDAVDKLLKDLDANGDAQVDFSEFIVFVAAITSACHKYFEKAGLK

S100P [5] = target: T3, S100P; assay: Steady-state emission fluorescence titration with S100P; type: binding; settings: Trp emission
S100B [6] = target: T1, S100B; assay: ITC titration of TRTK12 peptides with S100B; type: binding
[7] = ITC fit, Equation 1, 5 mM CaCl2

T2 sequence (P29034 whole entry): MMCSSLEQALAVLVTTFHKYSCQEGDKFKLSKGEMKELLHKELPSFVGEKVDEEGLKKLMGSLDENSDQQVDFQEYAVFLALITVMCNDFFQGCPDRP

SMILES	S100B+Peptide KSV (S100B [1]; saturating S100B, 5 mM CaCl2)	ΔCp, exp (S100A2 [2])	S100A2+Peptide KSV (S100A2 [3]; 5 mM CaCl2)	ΔCp, exp (S100P [4])	changes in the emission fluorescence intensity of the tryptophan upon peptide binding or dissociation (S100P [5])	S100B+Peptide KSV (S100B [1]; in the presence of 150mM NaCl)	S100A2+Peptide KSV (S100A2 [3]; in the presence of 150mM NaCl)	Kd (S100B [6])	stoichiometry n (peptides per S100B dimer) (S100B [6]; [7])	stoichiometry n (peptides per S100P dimer) (S100P [4]; [7])
CC[C@H](C)[C@H](NC(=O)[C@H](CCCCN)NC(=O)[C@H](CC(N)=O)NC(=O)[C@H](Cc1c[nH]c2ccccc12)NC(=O)[C@H](CC(=O)O)NC(=O)[C@@H](NC(=O)[C@H](CCCCN)NC(=O)[C@@H](NC(=O)[C@H](CCCNC(=N)N)NC(=O)[C@H](C)NC(C)=O)[C@@H](C)O)[C@@H](C)CC)C(=O)N[C@@H](CC(C)C)C(=O)N[C@@H](CO)C(N)=O [TRTKM1]	2.4 ± 0.1 M⁻¹	−0.8 ± 0.1 kJ·mol^−1·K^−1	4.3 ± 0.2 M⁻¹	−0.9 ± 0.1 kJ·mol^−1·K^−1	–	–	–	–	–	–
CC[C@H](C)[C@H](NC(=O)[C@H](CCCCN)NC(=O)[C@H](CC(N)=O)NC(=O)[C@H](Cc1c[nH]c2ccccc12)NC(=O)[C@H](CC(=O)O)NC(=O)[C@H](C)NC(=O)[C@H](CCCCN)NC(=O)[C@@H](NC(=O)[C@H](CCCNC(=N)N)NC(=O)[C@@H](NC(C)=O)[C@@H](C)O)[C@@H](C)O)C(=O)N[C@@H](CC(C)C)C(=O)N[C@@H](CO)C(N)=O [TRTKM5]	2.8 ± 0.1 M⁻¹	−0.9 ± 0.1 kJ·mol^−1·K^−1	8.9 ± 0.2 M⁻¹	−1.2 ± 0.1 kJ·mol^−1·K^−1	no observable changes	–	–	–	–	–
CC[C@H](C)[C@H](NC(=O)[C@H](CCCCN)NC(=O)[C@@H](NC(=O)[C@H](CCCNC(=N)N)NC(=O)[C@@H](NC(C)=O)[C@@H](C)O)[C@@H](C)O)C(=O)N[C@@H](C)C(=O)N[C@@H](Cc1c[nH]c2ccccc12)C(=O)N[C@@H](CC(N)=O)C(=O)N[C@@H](CCCCN)C(=O)N[C@H](C(=O)N[C@@H](CC(C)C)C(=O)N[C@@H](CO)C(N)=O)[C@@H](C)CC [TRTKM6]	–	−0.7 ± 0.1 kJ·mol^−1·K^−1	–	−0.9 ± 0.1 kJ·mol^−1·K^−1	no observable changes	3.7 ± 0.1 ^a M^−1	4.7 ± 0.1 ^a M^−1	–	–	–
CC[C@H](C)[C@H](NC(=O)[C@H](C)NC(=O)[C@H](CC(N)=O)NC(=O)[C@H](Cc1c[nH]c2ccccc12)NC(=O)[C@H](CC(=O)O)NC(=O)[C@@H](NC(=O)[C@H](CCCCN)NC(=O)[C@@H](NC(=O)[C@H](CCCNC(=N)N)NC(=O)[C@@H](NC(C)=O)[C@@H](C)O)[C@@H](C)O)[C@@H](C)CC)C(=O)N[C@@H](CC(C)C)C(=O)N[C@@H](CO)C(N)=O [TRTKM9]	7.2 ± 0.2 M⁻¹	−0.4 ± 0.1 kJ·mol^−1·K^−1	6.1 ± 1.1 M⁻¹	−1.0 ± 0.1 kJ·mol^−1·K^−1	no observable changes	–	–	1700 ± 100 nM	–	–
CC[C@H](C)[C@H](NC(=O)[C@H](CCCCN)NC(=O)[C@@H](NC(=O)[C@H](CCCNC(=N)N)NC(=O)[C@@H](NC(C)=O)[C@@H](C)O)[C@@H](C)O)C(=O)N[C@@H](CC(=O)O)C(=O)N[C@@H](Cc1c[nH]c2ccccc12)C(=O)N[C@@H](CC(N)=O)C(=O)N[C@@H](CCCCN)C(=O)N[C@@H](C)C(=O)N[C@@H](CC(C)C)C(=O)N[C@@H](CO)C(N)=O [TRTKM10]	7.5 ± 0.1 M⁻¹	–	–	−1.3 ± 0.1 kJ·mol^−1·K^−1	–	–	–	–	–	–
CC[C@H](C)[C@H](NC(=O)[C@H](CCCCN)NC(=O)[C@H](CC(N)=O)NC(=O)[C@H](Cc1c[nH]c2ccccc12)NC(=O)[C@H](CC(=O)O)NC(=O)[C@@H](NC(=O)[C@H](CCCCN)NC(=O)[C@@H](NC(=O)[C@H](CCCNC(=N)N)NC(=O)[C@@H](NC(C)=O)[C@@H](C)O)[C@@H](C)O)[C@@H](C)CC)C(=O)N[C@@H](C)C(=O)N[C@@H](CO)C(N)=O [TRTKM11]	7.2 ± 0.1 M⁻¹	−1.6 ± 0.1 kJ·mol^−1·K^−1	8.7 ± 0.2 M⁻¹	−1.8 ± 0.1 kJ·mol^−1·K^−1	–	–	–	–	1	1
